Reference: ChEMBL document CHEMBL1145471, “Small molecule regulators of autophagy identified by an image-based high-throughput screen” (Proc Natl Acad Sci U S A, 2007)
Activity calls are given as the source filed them. No cut-off for these calls is given here.

Key:
[1] = target: Serine/threonine-protein kinase mTOR (Homo sapiens, UniProt P42345); experiment: Effect on mTOR phosphorylation in human H4 cells at 4.8 uM after 4 hrs; type: cell-based
Summary of the method: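 H4 cells exposed to compound for 4 h. Lysates analysed by Western blot with anti-phospho and anti-total mTOR antibodies, with actin as loading control. Rapamycin served as reference.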

H4 [2] = experiment: Increase in light chain 3-GFP+ autophagosome vesicle area per cell in human H4 cells at 4.8 uM after 24 hrs by high throughput fluorescence microscopy relative to control; type: functional
Summary of the method: (§1)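 H4 cells stably expressing LC3-GFP, seeded in 96-well plates and exposed to compound for 24 h; screening concentrations were 3–12 μM, with rapamycin 0.22 μM and bafilomycin A1 0.40 μM. Cells fixed in 4% paraformaldehyde and stained with 3 μg/ml DAPI. Number, size and intensity of LC3-GFP spots measured by high-throughput fluorescence microscopy and expressed as percent of DMSO-treated wells. Rapamycin was the positive control. Triplicate wells, mean ± SD; experiments repeated three times.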

H4 [3] = experiment: Increase in long-lived protein degradation in human H4 cells after 4 hrs relative to control; type: functional; design: concentration or dose not given beside the values
H4 [4] = experiment: Increase in ratio of light chain 3 subunit 2 to light chain 3 subunit 1 in human H4 cells at 4.8 uM after 4 hrs by Western blot; type: functional, cell-based
Summary of the method: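 H4 cells were treated with each compound for 4 h, then lysed. Lysates were immunoblotted with anti-LC3 antibody, with actin as loading control. LC3II and LC3I bands were compared as an LC3II/LC3I ratio.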

H4 [5] = experiment: Increase in long-lived protein degradation in human H4 cells after 2 hrs relative to control; type: functional; design: concentration or dose not given beside the values
H4 [6] = experiment: Increase in FYVE-RFP+ vesicle intensity per cell in human H4 cells after 4 hrs relative to control; type: functional; design: concentration or dose not given beside the values
Summary of the method: (§2)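 H4 cells stably expressing FYVE-RFP (H4-FYVE), grown in DMEM with 10% FBS, penicillin/streptomycin and 2 mM L-glutamine at 37°C, 5% CO2, seeded in 96-well plates and exposed to compound. Fixed in 4% paraformaldehyde, nuclei stained with 3 μg/ml DAPI, FYVE-RFP+ vesicles quantified by high-throughput fluorescence microscopy against DMSO control. Triplicate wells, mean ± SD.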

H4 [7] = experiment: Increase in FYVE-RFP+ vesicle intensity per cell in human H4 cells after 8 hrs relative to control; type: functional; design: concentration or dose not given beside the values; summary of the method: as §2
H4 [8] = experiment: Increase in light chain 3-GFP+ autophagosome vesicle number per cell in human H4 cells at 4.8 uM after 24 hrs by high throughput fluorescence microscopy relative to control; type: functional
Summary of the method: (§3)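 H4 cells stably expressing LC3-GFP were grown in DMEM with 10% FBS and 2 mM L-glutamine at 37°C, 5% CO2. They were exposed to each compound for 24 h, with DMSO as negative and rapamycin as positive control. Cells were then fixed in 4% paraformaldehyde and stained with 3 μg/ml DAPI. High-throughput fluorescence imaging scored LC3-GFP spot number, size and intensity, expressed relative to DMSO. Mean ± SD of triplicates; experiments repeated three times.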

H4 [9] = experiment: Increase in FYVE-RFP+ vesicle intensity per cell in human H4 cells after 2 hrs relative to control; type: functional; design: concentration or dose not given beside the values; summary of the method: as §2
H4 [10] = experiment: Increase in long-lived protein degradation in human H4 cells after 1 hr relative to control; type: functional; design: concentration or dose not given beside the values
H4 [11] = experiment: Induction of light chain 3-GFP level in human H4 cells at 4.8 uM after 24 hrs by high throughput fluorescence microscopy relative to control; type: functional
Summary of the method: (§4)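 H4 cells stably expressing LC3-GFP, grown in DMEM with 10% FBS, penicillin/streptomycin and 2 mM L-glutamine at 37°C, 5% CO2. Cells were seeded in 96-well plates and exposed to library compounds at 3–12 μM for 24 h, then fixed in 4% paraformaldehyde and stained with 3 μg/ml DAPI. LC3-GFP spot number, size and intensity were measured by high-throughput fluorescence microscopy and expressed relative to DMSO. Triplicates, mean ± SD.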

H4 [12] = experiment: Increase in light chain 3-GFP+ autophagosome vesicle intensity per cell in human H4 cells at 4.8 uM after 24 hrs by high throughput fluorescence microscopy relative to control; type: functional; summary of the method: as §3
H4 [13] = experiment: Increase in long-lived protein degradation in human H4 cells after 24 hrs relative to control; type: functional; design: concentration or dose not given beside the values
H4 [14] = experiment: Increase in light chain 3-GFP+ autophagosome vesicle number per cell in human H4 cells at 5.7 uM after 24 hrs by high throughput fluorescence microscopy relative to control; type: functional
Summary of the method: (§5)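 H4 cells stably expressing LC3-GFP, kept in DMEM/10% FBS at 37°C, 5% CO2, were seeded in 96-well plates and exposed to compound for 24 h. Cells were then fixed in 4% paraformaldehyde and stained with 3 μg/ml DAPI. Automated fluorescence microscopy scored the number, size and intensity of LC3-GFP spots. Values are percent of DMSO wells, in triplicate, mean ± SD. Rapamycin served as positive control.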

H4 [15] = experiment: Effect on FYVE-RFP+ vesicle intensity per cell in human H4 cells after 4 hrs relative to control; type: functional; design: concentration or dose not given beside the values; summary of the method: as §2
H4 [16] = experiment: Induction of light chain 3-GFP level in human H4 cells at 5.7 uM after 24 hrs by high throughput fluorescence microscopy relative to control; type: functional; summary of the method: as §5
H4 [17] = experiment: Effect on FYVE-RFP+ vesicle intensity per cell in human H4 cells after 2 hrs relative to control; type: functional; design: concentration or dose not given beside the values; summary of the method: as §2
H4 [18] = experiment: Increase in light chain 3-GFP+ autophagosome vesicle area per cell in human H4 cells at 5.7 uM after 24 hrs by high throughput fluorescence microscopy relative to control; type: functional
Summary of the method: (§6)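 H4 cells stably expressing LC3-GFP, seeded in 96-well plates and exposed to compound for 24 h; fixed in 4% paraformaldehyde, nuclei stained with 3 μg/ml DAPI. Automated fluorescence microscopy scored number, size and intensity of LC3-GFP spots; values expressed relative to DMSO-treated wells, rapamycin positive control. Triplicate wells, mean ± SD; experiments repeated three times.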

H4 [19] = experiment: Increase in light chain 3-GFP+ autophagosome vesicle intensity per cell in human H4 cells at 5.7 uM after 24 hrs by high throughput fluorescence microscopy relative to control; type: functional; summary of the method: as §6
H4 [20] = experiment: Effect on FYVE-RFP+ vesicle intensity per cell in human H4 cells after 8 hrs relative to control; type: functional; design: concentration or dose not given beside the values; summary of the method: as §2
H4 [21] = experiment: Increase in light chain 3-GFP+ autophagosome vesicle area per cell in human H4 cells at 6.6 uM after 24 hrs by high throughput fluorescence microscopy relative to control; type: functional; summary of the method: as §1
H4 [22] = experiment: Induction of light chain 3-GFP level in human H4 cells at 6.6 uM after 24 hrs by high throughput fluorescence microscopy relative to control; type: functional; summary of the method: as §4
H4 [23] = experiment: Increase in light chain 3-GFP+ autophagosome vesicle number per cell in human H4 cells at 6.6 uM after 24 hrs by high throughput fluorescence microscopy relative to control; type: functional; summary of the method: as §3
H4 [24] = experiment: Increase in light chain 3-GFP+ autophagosome vesicle intensity per cell in human H4 cells at 6.6 uM after 24 hrs by high throughput fluorescence microscopy relative to control; type: functional; summary of the method: as §3
H4 [25] = experiment: Increase in light chain 3-GFP+ autophagosome vesicle number per cell in human H4 cells at 4.4 uM after 24 hrs by high throughput fluorescence microscopy relative to control; type: functional; summary of the method: as §3
H4 [26] = experiment: Induction of light chain 3-GFP level in human H4 cells at 4.4 uM after 24 hrs by high throughput fluorescence microscopy relative to control; type: functional; summary of the method: as §4
H4 [27] = experiment: Increase in light chain 3-GFP+ autophagosome vesicle intensity per cell in human H4 cells at 4.4 uM after 24 hrs by high throughput fluorescence microscopy relative to control; type: functional; summary of the method: as §3
H4 [28] = experiment: Increase in light chain 3-GFP+ autophagosome vesicle area per cell in human H4 cells at 4.4 uM after 24 hrs by high throughput fluorescence microscopy relative to control; type: functional; summary of the method: as §1
H4 [29] = experiment: Induction of autophagy in human H4 cells; type: functional, cell-based

| SMILES | Activity (H4 [3]) | Activity (H4 [5]) | Activity (H4 [10]) | Activity (H4 [13]) | Activity (H4 [15]) | Activity (H4 [17]) | Activity (H4 [20]) | other results |
| --- | --- | --- | --- | --- | --- | --- | --- | --- |
| COC(=O)C1=C(C)NC(C)=C(C(=O)OCCN(C)Cc2ccccc2)C1c1cccc([N+](=O)[O-])c1 (configuration not stated) [NICARDIPINE] | 122.6% | 126.59% | 84.62% | 121.03% | – | – | – | Activity [1]: inactive; Activity (H4 [2]): 197.46%; Activity (H4 [4]): Active; Activity (H4 [6]): 112.51%; Activity (H4 [7]): 104.77%; Activity (H4 [8]): 169.02%; Activity (H4 [9]): 132.05%; Activity (H4 [11]): 131.58%; Activity (H4 [12]): 229.64% |
| CC(C)(O)[C@H]1O[C@H]2CC[C@@]3(C)[C@@](O)(CC[C@H]4Cc5c([nH]c6ccccc56)[C@@]43C)C2=CC1=O [PAXILLINE] | 106.27% | 112.34% | 100.56% | 102.35% | 52.37% | 100.56% | 56.82% | Activity (H4 [14]): 162.66%; Activity (H4 [16]): 119.79%; Activity (H4 [18]): 185.52%; Activity (H4 [19]): 205.83% |
| CCCNCC(O)COc1ccccc1C(=O)CCc1ccccc1 (configuration not stated) [PROPAFENONE] | 99.78% | 113.22% | 114.56% | 102.73% | 78.75% | 114.69% | 62.87% | Activity (H4 [21]): 271.21%; Activity (H4 [22]): 99.88%; Activity (H4 [23]): 210.4%; Activity (H4 [24]): 385.97% |
| CC/C(=C(\c1ccccc1)c1ccc(OCCN(C)C)cc1)c1ccccc1 [TAMOXIFEN] | 105.85% | 101.24% | 70.67% | 114.97% | 71.55% | 77.66% | 85.37% | Activity (H4 [25]): 291.52%; Activity (H4 [26]): 91.2%; Activity (H4 [27]): 585.87%; Activity (H4 [28]): 376.53%; Activity (H4 [29]): inactive |
